The text below walks through data of the RNAGym collection of RNA variant scans (doi:10.1126/science.aae0568).

Fewer inactive variants are shown than the library holds. Bounds are passed on as bounds.

B1: tRNA (parent)
chain: GUUCCGUUGGCGUAAUGGUAACGCGUCUCCCUCCUAAGGAGAAGACUGCGGGUUCGAGUCCCGUACGGAACG

In this data set the parent is B1. The data set is described as follows: yeast fitness relative to wild type (ratio to wild type); higher = fitter; tRNA-Arg(CCU), competitive growth, 37 C, YPD. The method, boiled down: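 Start and end populations of a pooled competition were compared by 100-nucleotide paired-end sequencing of gene amplicons. The Saccharomyces cerevisiae strains carried tRNA-Arg(CCU) gene variants at the native genomic locus, synthesised with a 3% per-site mutation rate at 69 sites, and competed in YPD at 37°C for 24 hours in six parallel replicates. Darwinian fitness relative to wild type was based on the change in genotype frequencies. Genotypes required ≥ 100 starting reads, and estimates < 0.5 were set to 0.5.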
With GUUCCGUUAGCGCAAUGGUAACGCGUCUCCCUCCUAAGGAGAAGACUGCGGGUUCGAGUCCCGUACGGAACG, the yeast fitness was 0.893. The value for GUUCCGUUGGCGUAAUGGUAACGCGUCACCCUCCUAAGGAGAAGCCUGCGGGUUCGAGUCCCGUCCGGAACG was ≤ 0.5; that for GUUCCGUUGGUGGAAUGGUAGCGCGCGUCCCUCCUAAGGAGAAGACUCCGGGUUCGAGUCCCGUACAGAACG was ≤ 0.5; that for GUUCCGUUGGCGUAAUGGUAACGCGUCUCCCUCUUAAGGAGAAGACUGCGGGUUCGAGUCCCGUACGUCACG was ≤ 0.5. Next, GUUCCGUUGGCGUAAUGGUAACGCAUCUCCCUCCUAAGGAGAAGACUGCAGGUUAGAGUCCCGUAAGGAACG: ≤ 0.5; GUUCCGUUGGCGUAAUGGUAACGCGUCUCCCUCCUUAGGAGAAGGCUGCGGGUUCGAGUCCCGUAUGGAGCG: ≤ 0.5; GUUCCGUUGGCAUAAUGGUAACGCGUCUCCCUCCUAAGGAGAAGACUGCAGGUUCGAGUCCCGUACGGAACG: 1.01. Next, GUUCCGUUGGCGUAAUGGUAACGCGUCUCCCUCAUACGGAGAAGACUGCGGGUUCGAGUCCCCUACGGAACG: ≤ 0.5; GUGACGUUGGCGUAAUGGUAACGCGUCUCCCUCCUAAGGUGAAGACUGCGGGUUCGAGUCCCGUACGGAACG: 0.547.

With GUUCCGUUGGCGUAUUGGUGACGCGUUUCACUCCUAAGGAGAAGACUGCGGGUUCGAGUCCCGUACGGAACG, the yeast fitness was ≤ 0.5. Next, GUUCCGUUGGCGUAAUGGUAACGCAUCUCCCUCCUAAGGAGAAGACUACGGGUUCGAGUCCCGUACGGACCG: 1.13. As to GUUCCAUUGGCGUAAUGGUAACGCGUCUCCAUCCUAAGGAGAAGACUGCGGGUUCGAGCCCCGUACGGAUCG, the yeast fitness was ≤ 0.5.

As to GUCCCCUUGGCGUUAUGGUAACGCAUCUCCCUCCUAAAGAGAAGACAGCGGGUUCGAGUGCCGUACGGAGCG, the yeast fitness was found to be 0.51. As for GUUGCGUUGGCGUAACGGUAACGCGUGUCCCUCCUAAGGGGAAGACUACGGGUUCGCGUCCCGUACGGAACG, the yeast fitness was found to be 0.572.

Take GUUCCGUUGGCGUAAUGGUAUCGCGACUCCCUCCUAAGGAGAAGACUGCGGGUUCGAGUCCCGUACGGACCG: the yeast fitness is ≤ 0.5. Next, GUUCCGUUGGCGUAAUGGUAAAGCGUCUCCCUCCUACGGAGAAGACUGCGGGUUCGAGUCCCGUACGGCACG: ≤ 0.5. Next, GUUCCGUUGGCGUAAUGGUAACGCGUUUCUCUCCUAAGGAGAAGAUUGCGGGUGCGAGUCCCGUACGGAGCG: 0.655; GUUCGGUUCGCGUAAUGGUUGCGGGUGUCCCUCCUAAGGAGAGGACUGCGGGUUCGAGUCCCGUACGGAACG: ≤ 0.5. The value for GUUCCGUUGGCGUAAUGGUAACGCGUCUCCCUCCUAAGGAGAAAAAUGCGGAUUCGAGUCCCGUAUGGAACG was 0.62. For the variant GUUCCAUUGGCGUAAUGGUAACGCGUCUCCCUCCUAAGGAGAAGACUGCGGGUUCGAGUCCCGUUCGGAACG, the yeast fitness is 0.925. The value for GUUCCGUUGGCGUAAUGGUAACGCGUCUCCCUCCUAAGGAGAAGACUGAGGGUUCGAGUCCCGUACGUAACG was 0.723; that for GUUCCGUUGGCGUAAUGGUAACGGCUAUCCCUCCUAAGGAGAAGACUGCGGGUUCGAGACCAGUACGGAACG was ≤ 0.5; that for GUUCGGUUGGUGUAAUGGUAACGCGUCUCCCUCCUAAGGAGAAGACUCAGGGUUCGCGUCCCGUACGGAACG was ≤ 0.5. The value for GUUCCGUUGGCGUAAUGGUAACGGGUCUUCCUCCUAAGGAGGAGACUGCGCGUUCGAGUCCCGUACGGAACG was ≤ 0.5; that for GUUCCGUUGGCGUGAUGGUAACGCGUCUUCCUCCUAAGGAGAAGUCUGCGGGUUCGAGUCCCGUACGGAACG was 0.626; that for GUUCCGUCGGCGUAACGGUAACGCGUCUCCCUCCUAAGGAGAAGACUGCGGGUUCGAGUCCCGUACUGAACG was 0.576.

Regarding GUUCAGUUGGCGUCAUGGUAACGCGUCUCCCUCCUAAGGAGAAGACUGCGGGUUCGAGUCCCGUACGAAACG, the yeast fitness was ≤ 0.5. The value for GUUCCGUUGGCGUUAUGGUAACGGGUCUCCCUCCUAAGGAGAAGACUGCGGGUUCGAAUCCCGUACGGAACG was 0.561; that for GUUCCGUUGGCGUAGUGGUAUCGCGUCUCCCUCCUAAGGAGAAGACUGCGGGUUCGAGUCCCGUACGGAACG was 0.989. Next, GUUCCGUUGGCCUAUUGGUAACGCGUCUCCCUCCUAAGGAGAAGACUGUGGGUUCGAGUCCCGUACGGAACG: ≤ 0.5. The value for GUUCCGUUGGCGUAAUGGUAACGCGUCUCCCUCCUAAGGAGAAGACUGCGGGUUCGAGUCUCGUCCGGAACG was 0.864; that for GUUCCGUUGGCGUAAUGGUAACGCGUCUCCCUCCUAAGGAGAAGACUGCGGGUUUGAGUCCCGUACGGAACG was 0.721; that for GUUCCGUUGGCAUAAUGGUAACGCGUCUCCCUCCUAAGGAGAAGACUGGGGGUUCGAGUCCCGUACGGAACG was 0.943. As to GUUCCGUUGGCGUAGUGGCAACGCGUCUCCCUCCUAUGGAGAAGACUGCGGGUUCGAGUCCCGUACGGAACG, the yeast fitness came to 0.622. Take GUUCCAUUGGCGUAAUGGUAACGCGUCUCCCUCCUAAGGUGAAGACUGCGGGUUCGAGUCCCGUACGGCACG: the yeast fitness worked out at 0.581.

Turning to GUACCGUUGGCGUAAUGGUAACGCGUCUCCCUCCUAAGGAGAAGUCUGCGGGUUCGAGUCCCGUACGGUACG, the yeast fitness came to 0.788.

As to GUUCCGUUGGCGCGAUGGUAACGCGUCUCCCUCCUAAGGAGCAGACUGCGGGUUCGAGUCCGGUACGGAACG, the yeast fitness was ≤ 0.5.

For GUUCAGUUGGCGUAAUGGUAACGCGUCUCCCUCCUAAGAAGAAGACUGUGGGUUCGAGUCCCGUACAGAACG, the yeast fitness is ≤ 0.5.

Turning to GUUCCGUUGGCGUAAUGGUAACGCGUCUCCCUCCUAAGGAGAGGACUGUGGGUUCGCGUCCCGUUCGGAACG, the yeast fitness is ≤ 0.5. The value for GUUCCGUUGGCCUAAUGGUAACGCGUCUCCCUCCUAAGGAGAAGACUGCGGGUUCGGGUCCCGUACGGAACG was 0.974; that for GUUCCAUUGGCGUAAUGGUAAUGCGUCUCCCUCGUAAGGAGAAGACUGCGGGUUCCAGUCCCGUACGGAACG was 0.693; that for GUUCCGUUGGCGUAAUGGUAACGCGUCUCCCUCUUAAGGAGAGGACUGCGGGUUCGAGUCCCGUACGGCACG was 0.553.

For GUUCCGUUGGCGUAAUGGUAACCCGUCUCCCUCCUAAGGAGAAGACUGCGAGUUCGAGUCCCGUACGGAACG, the yeast fitness amounted to 0.671. Next, GUUCCGUUGGCGUAAUGGUAACGCGUCUCCCUCAUAAGGAGAAGACUGAGGGUUCGAGUCCCUUACAGAACG: ≤ 0.5; GUUCCGUUGGUGUAAUGGUAACGCGUCUCCCUCCUAAGGAGAAGACUGCGGGUUCGAGUCGCGUCCGGAACG: 0.609; GUUCCGUUGGCGUAACGGUAACGCGACUCCCUCCUAAGGAGAAGAUUGCGGGUUCAAGUCGCGUACAGAACG: ≤ 0.5. With GUUCCGUUGGCGUGAUGGUAACGCGUCUCCCUCCUAAGGAGAAGACUGCGGGUUCGAGUCCCGUGCGGAUCG, the yeast fitness was 0.566. Next, GUUCGGUUGGCGCAAUGGUAACGCGUCUCCCUCCUAAGGAGAAGACUGCGGGUUCGAGUCCCGUACGGACCG: 0.579. The value for GUUCCAUUGGCGUAAUGGUAACGCGUCUCACUCCUAAGGAGAAGACUGCGGGUUCGAGUCCCGUACGGAACG was 0.845; that for GUUCCGUUGGCGCAAUGGUAACGCGUCUCCUUCCUAAGGAGAAGACUGCGGGUUCGACUCACGUACGGUACG was ≤ 0.5. Next, GUACCGUUGGCGUAAUGGUAACGCGUCUCCCUCCUAAGGAGAAGACUGCGGGUUCGAGUCACGUACGGAACG: 0.778. Turning to GUUCCGUUGGCGCAAUGGUAACGAGUCUCCCUCCUAAGGAGAAGACUGCGGGUUCGAGUCCCGUACGGAACG, the yeast fitness was 0.69. Next, GUUCCGUUGGCGUAAUGGCAACGCGUCUCCCUCCUAAGAAGAAGACUGCGGGUUCGAAUCCCGUACGGAACG: 0.613; GUUCCGUUGGCGUAAUGGUAACGCGUAUCCCUCCUAAGGAGAAGACUGCGGAUUCGAGUCCCGUACGGAACG: 0.619. For the variant GUUCCAUUGGCGUAAUGGUAACGCGUCUCCCUGGUAAGGAGAUGACUGCGGGUUCGAGUCACGUACGGAACG, the yeast fitness is ≤ 0.5. For GUUCCGGUGGCGUAAUGGUAACGCGUCUUCUUCCUAACGAGAAGACUGCGGGUUCGAGUCCCGUACGGAACG, the yeast fitness is ≤ 0.5.

In the case of GUUCCGAUGGAGUAAUGGUACCGCGUCUUCCUCCUAAGGAGAAGACUGUGGGUUCAAGUCCCGUACGGAACG, the yeast fitness is ≤ 0.5. The value for GUACCGUUGGCGUAAUGGUAAGGCGUCUCCCUCCUAAGGAGAAGACUACGGGUUCGAGUCCCGUACGGAACG was 0.544. As for GUUCCGUUGGCCUAAUGGUAACGCGUCUCCCUCCUAGAGAGAAGACAGCGGGUUCGAGUCCCGUACGGAACG, the yeast fitness is ≤ 0.5. The value for GUUCCGUUGGCGUAAUGGUAACGCCUCUCCCUCCUAAGGAAAAGACUGCGGGUUCGAGUCCCGUACGGAACG was 0.789; that for GUUACGUUGGCGUAAUGGGAACGCGUCUCCCUCCUAAGGAGAAGGUUGCGGGUUCGAGUCCCGUACGGAACG was ≤ 0.5.

In the case of GUUCCGUUGGCGCAAUGGUAAUGCGUCUCCCUCCUAAGGAGAAGACUGCGGGUUCGAGUCCCGUACGGAACG, the yeast fitness came to 0.932. The value for GUUCCAUUGGCGUAAUGGUAACGCGUCUCCAUCCUAAGGAGAAGACUGCGGGUUGGAGUCCCGUAAGGAACG was ≤ 0.5; that for GAUCCGUUCGCGUAAGGGUAACGCGUCUCCCGCCUAAGGAGAAGACUGCGGAUUCGAGUCCCCUAUGGAACG was ≤ 0.5. Regarding GUUCCGCUGGCGUAAUGGUAACGCGUCACCCUCCUAAGGAGAAGACUCCGGGUUCGAGUCCCGUACGGUUCG, the yeast fitness is ≤ 0.5. The value for GUUCCGUUGGCGUAAUGGUUACGCAUUUCCCUCCUAAGGAGAAGACUGCGGGUUCGAGUCCCGUACGGAACG was 0.595; that for GUUCCGUUGGCGUAAUGGUAUCGCGUCUCCCUCCUAAGCAGAAGACUGCGGGUUAGCGUCCCGUACGGAACG was ≤ 0.5; that for GUUUGGUUGGCGUAAUGGUAACGCGUCUUCCUCCUAAGGAGAAGACUGCGGGUUCGAGUCCCGUACGGAACG was 0.541. Next, GUUCCGUUGGCGUAAUGGUAAUGCGUCUCCCUCCUAAGGAGAAGAAUGCGGGUUCGAGUCUCGUACGGAACG: ≤ 0.5; GUUCCGUUGGCGUAAUGCUAAAGCGUCUCCCUCCUAAGGAGAAGCUUGCGGGUUCGAGUCCCGUCCGGAACG: ≤ 0.5; GUUCCGUAGGCGUAAUGGUAACGCGUCUCCCUCCUAAGGGGAAGACUGCGGGUUCGAGUCCCGCACGGAACG: 0.623. The value for GUUCCGUGGGCGUAAUGGUAACGCGUCUCCCUCCUAGGGAGAAGACUGCGGGUUUGAGUCCCGUACGGAACG was ≤ 0.5. For GUUUCGUUGGCGUAAUGGUAACGCGUCUCCCUCCUAAGGAGAAGACCGCGGGUUCGAGUCCCGUAUGGAACG, the yeast fitness amounted to 0.766. The value for GUUCCGUUGGCGUAAUGGUAACGCGUCUCCCUCCUAAGGAGAAGACUGCGAGUUCGAGACCCGUACGGAACG was 0.696.

Consider GUUCCGUUGGCGUAAUGGUAACGAGUCUCCCUCCUAAGGAGAAGACUGCGGGUUCGAGUCCCGUACGGUACG, for which the yeast fitness was found to be 0.752.
